Assay [1] deals with Metabotropic glutamate receptor 5 (Rattus norvegicus) (UniProt P31424). Put plainly: Positive allosteric modulator activity at rat mGluR5 receptor expressed in HEK293 cells assessed as potentiation of glutamate-induced response at 30 uM relative to glutamate. It is filed as cell-based. The gist of the method: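 In mGluR5-expressing HEK293A cells in the calcium mobilization assay, response amplitude with test compound present is expressed as a percentage of the maximal response to glutamate. Values are the average of n≥3.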
Metabotropic glutamate receptor 5 (Rattus norvegicus), sequence (P31424 21-1203 limits assumed): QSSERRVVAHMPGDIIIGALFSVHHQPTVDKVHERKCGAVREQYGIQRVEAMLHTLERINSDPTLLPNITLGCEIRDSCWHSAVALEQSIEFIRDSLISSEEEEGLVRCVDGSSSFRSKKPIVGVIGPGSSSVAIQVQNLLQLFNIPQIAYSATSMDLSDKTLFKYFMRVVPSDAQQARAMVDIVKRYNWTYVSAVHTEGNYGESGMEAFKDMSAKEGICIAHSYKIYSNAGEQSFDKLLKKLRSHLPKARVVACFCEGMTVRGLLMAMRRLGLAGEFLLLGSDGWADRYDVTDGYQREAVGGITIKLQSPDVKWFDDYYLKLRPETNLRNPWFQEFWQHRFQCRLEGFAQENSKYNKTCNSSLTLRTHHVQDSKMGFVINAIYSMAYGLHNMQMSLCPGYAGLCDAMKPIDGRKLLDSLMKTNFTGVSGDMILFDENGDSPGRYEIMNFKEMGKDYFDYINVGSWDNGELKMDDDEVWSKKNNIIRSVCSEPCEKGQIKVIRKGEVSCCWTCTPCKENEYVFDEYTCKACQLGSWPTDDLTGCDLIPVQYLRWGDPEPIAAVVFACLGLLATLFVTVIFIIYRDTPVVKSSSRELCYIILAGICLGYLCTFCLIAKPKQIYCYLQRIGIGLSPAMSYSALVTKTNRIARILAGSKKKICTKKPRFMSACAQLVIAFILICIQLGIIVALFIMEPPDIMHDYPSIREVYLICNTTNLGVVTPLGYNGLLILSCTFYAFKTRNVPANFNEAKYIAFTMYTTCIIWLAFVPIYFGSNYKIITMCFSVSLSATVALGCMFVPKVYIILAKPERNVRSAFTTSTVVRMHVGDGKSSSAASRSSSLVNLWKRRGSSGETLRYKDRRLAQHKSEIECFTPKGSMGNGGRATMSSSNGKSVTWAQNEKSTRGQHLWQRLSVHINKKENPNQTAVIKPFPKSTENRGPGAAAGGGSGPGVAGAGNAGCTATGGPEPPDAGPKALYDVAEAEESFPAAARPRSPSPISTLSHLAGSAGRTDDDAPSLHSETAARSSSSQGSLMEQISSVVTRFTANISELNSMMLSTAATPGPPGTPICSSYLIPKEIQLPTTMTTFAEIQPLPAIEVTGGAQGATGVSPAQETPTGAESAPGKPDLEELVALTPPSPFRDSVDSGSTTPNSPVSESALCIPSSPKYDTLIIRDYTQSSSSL

The target in assay [2] is T1, Metabotropic glutamate receptor 5 (Rattus norvegicus, UniProt P31424). The experiment in a line: Antagonist activity at rat mGluR5 expressed in HEK293 cells by calcium mobilization assay. It counts as functional, cell-based. In short, it runs like this: (§1)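 Rat mGluR5 in HEK293A cells and rat mGluR1 in BHK cells were loaded with a Ca²⁺-sensitive fluorescent dye and washed. Compound was added 3 s after baseline and incubated for 140 s.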
T1 sequence (P31424 whole entry): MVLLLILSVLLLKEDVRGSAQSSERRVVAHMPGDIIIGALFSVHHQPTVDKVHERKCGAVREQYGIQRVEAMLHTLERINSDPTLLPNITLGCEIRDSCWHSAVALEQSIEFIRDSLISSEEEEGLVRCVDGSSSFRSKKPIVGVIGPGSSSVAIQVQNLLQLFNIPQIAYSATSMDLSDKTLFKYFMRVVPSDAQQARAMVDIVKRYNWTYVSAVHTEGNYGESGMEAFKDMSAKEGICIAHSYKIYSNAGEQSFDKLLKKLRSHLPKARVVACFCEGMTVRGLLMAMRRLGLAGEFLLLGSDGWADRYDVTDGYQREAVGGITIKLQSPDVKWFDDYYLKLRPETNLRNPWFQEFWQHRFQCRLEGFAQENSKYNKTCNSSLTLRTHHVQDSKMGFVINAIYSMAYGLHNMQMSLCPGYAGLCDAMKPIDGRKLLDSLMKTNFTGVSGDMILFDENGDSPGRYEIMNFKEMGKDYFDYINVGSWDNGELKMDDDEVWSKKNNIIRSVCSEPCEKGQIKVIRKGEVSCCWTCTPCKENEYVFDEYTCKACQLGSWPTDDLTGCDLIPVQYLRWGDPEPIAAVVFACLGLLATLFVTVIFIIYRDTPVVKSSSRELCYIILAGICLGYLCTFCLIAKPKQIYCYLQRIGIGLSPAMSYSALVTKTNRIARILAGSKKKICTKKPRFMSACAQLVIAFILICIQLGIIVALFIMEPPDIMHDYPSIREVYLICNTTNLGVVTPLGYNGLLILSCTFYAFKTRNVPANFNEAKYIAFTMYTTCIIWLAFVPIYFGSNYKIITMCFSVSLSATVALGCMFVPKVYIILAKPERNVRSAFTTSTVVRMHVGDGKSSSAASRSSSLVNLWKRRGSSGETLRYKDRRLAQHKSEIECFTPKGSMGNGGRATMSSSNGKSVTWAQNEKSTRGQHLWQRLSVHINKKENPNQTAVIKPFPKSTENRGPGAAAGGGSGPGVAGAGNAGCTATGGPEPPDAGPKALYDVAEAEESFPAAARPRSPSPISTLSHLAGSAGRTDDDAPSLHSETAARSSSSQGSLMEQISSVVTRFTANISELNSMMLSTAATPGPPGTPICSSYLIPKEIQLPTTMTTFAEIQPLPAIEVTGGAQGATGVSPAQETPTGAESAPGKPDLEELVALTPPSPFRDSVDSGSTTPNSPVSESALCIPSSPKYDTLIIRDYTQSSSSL

Assay [3] deals with Metabotropic glutamate receptor 1 (Rattus norvegicus, UniProt P23385). Put plainly: Antagonist activity at rat mGluR1 expressed in BHK cells by calcium mobilization assay. It is filed as functional, cell-based. The gist of the method:
as §1
(In general: A change in cytosolic calcium serves as a functional read-out for many receptors and channels.)

For assay [4], the target named is T1, Metabotropic glutamate receptor 5. The experiment in a line: Displacement of [3H]3methoxy-5-(pyridin-2-ylethynyl)pyridine from rat mGluR5. For orientation: Displacement assays read how much labelled ligand stays bound in the presence of the test substance.
The target of assay [5] is Metabotropic glutamate receptor 5 (Rattus norvegicus) (UniProt P31424). Put plainly: (§2) Positive allosteric modulator activity at rat mGluR5 receptor expressed in HEK293 cells assessed as potentiation of glutamate-induced response. It is filed as cell-based.
Assay [6] addresses T1, Metabotropic glutamate receptor 5. The description is as §2. It is filed as cell-based.

SMILES strings stand for the structures. Bounds are passed on as bounds.

Metabotropic glutamate receptor 1, sequence (P23385 whole entry): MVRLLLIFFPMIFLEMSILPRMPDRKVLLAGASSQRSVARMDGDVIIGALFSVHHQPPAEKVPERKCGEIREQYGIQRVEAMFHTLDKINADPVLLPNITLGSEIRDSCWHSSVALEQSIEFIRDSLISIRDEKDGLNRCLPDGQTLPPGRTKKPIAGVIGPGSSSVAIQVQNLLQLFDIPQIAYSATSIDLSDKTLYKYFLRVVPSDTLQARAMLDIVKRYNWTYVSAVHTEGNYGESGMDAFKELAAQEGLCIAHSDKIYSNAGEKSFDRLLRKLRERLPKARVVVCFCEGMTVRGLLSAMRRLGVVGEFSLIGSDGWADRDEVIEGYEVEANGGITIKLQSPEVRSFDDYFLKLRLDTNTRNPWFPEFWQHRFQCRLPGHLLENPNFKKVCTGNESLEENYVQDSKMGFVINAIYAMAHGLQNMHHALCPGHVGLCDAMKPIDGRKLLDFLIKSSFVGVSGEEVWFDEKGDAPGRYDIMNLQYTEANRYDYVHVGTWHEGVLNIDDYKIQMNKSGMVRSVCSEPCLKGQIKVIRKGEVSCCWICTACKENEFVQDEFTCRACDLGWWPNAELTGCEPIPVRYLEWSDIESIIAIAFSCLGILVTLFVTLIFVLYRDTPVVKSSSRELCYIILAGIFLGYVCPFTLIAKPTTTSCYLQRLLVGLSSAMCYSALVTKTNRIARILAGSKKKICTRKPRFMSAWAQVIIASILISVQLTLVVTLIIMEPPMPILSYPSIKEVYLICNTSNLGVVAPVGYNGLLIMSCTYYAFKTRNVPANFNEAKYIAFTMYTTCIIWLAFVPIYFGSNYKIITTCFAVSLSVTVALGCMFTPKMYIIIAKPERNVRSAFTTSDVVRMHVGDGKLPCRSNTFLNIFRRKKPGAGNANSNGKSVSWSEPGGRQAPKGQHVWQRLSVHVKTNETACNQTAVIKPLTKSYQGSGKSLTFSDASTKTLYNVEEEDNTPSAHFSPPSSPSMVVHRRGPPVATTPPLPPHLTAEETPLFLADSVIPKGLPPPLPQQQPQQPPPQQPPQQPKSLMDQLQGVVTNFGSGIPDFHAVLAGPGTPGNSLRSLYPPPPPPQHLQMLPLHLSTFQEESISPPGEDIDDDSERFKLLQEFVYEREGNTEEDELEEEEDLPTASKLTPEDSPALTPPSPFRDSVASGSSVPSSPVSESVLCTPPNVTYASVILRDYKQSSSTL

Usually IC50 stands for the concentration at which inhibition is half-maximal. Regarding `FC(F)(F)c1cccc(Nc2ncnc3ccc(Br)cc23)c1`, in assay [1], the Activity was found to be 3.2%. The IC50 in assay [2] was 1720 nM.
On to `N#Cc1cccc(Nc2ncnc3ccc(F)cc23)c1`, for which the Activity in assay [1] was 3.5%. In assay [2], the IC50 stood at 1370 nM.
Taken in the same sequence, the figures for `N#Cc1ccc2ncnc(Nc3cccc(Cl)c3)c2c1` were 35% and greater than 10000 nM.
`Fc1cc(Cl)cc(Nc2ncnc3ccc(F)cc23)c1`: the Activity in assay [1] is 56%. In addition, the concentration for half-maximal inhibition (IC50) in assay [2] was greater than 10000 nM.
For the molecule `Fc1ccc2ncnc(Nc3cccc(Cl)c3)c2c1`, the Activity in assay [1] came out at 0.9%. The half-inhibitory concentration (IC50) in assay [2] amounted to 311 nM.
Take `Cc1cccc(Nc2ncnc3ccc(F)cc23)c1`: the Activity in assay [1] came to 3.5%. Also, the IC50 in assay [2] is 1350 nM.
With `Clc1cccc(CCNc2ncnc3ccc(Cl)cc23)c1`, the IC50 in assay [2] was greater than 30000 nM.
In the case of `Clc1ccc2ncnc(NCCc3ccccc3Cl)c2c1`, in assay [2], the IC50 was greater than 30000 nM.
As to `Brc1cccc(Nc2nccc3ccc(Br)cc23)c1`, in assay [1], the Activity was found to be 5.4%. In assay [2], the IC50 stood at 4330 nM.
Taken in the same sequence, the figures for `Fc1ccc2ncnc(Nc3ccccc3)c2c1` were 58% and greater than 10000 nM.
Take `Brc1cccc(Oc2ncnc3ccc(Br)cc23)c1`: the Activity in assay [1] was 49%. In addition, the IC50 in assay [2] is greater than 10000 nM.
As to `Clc1ccc2nccc(Nc3cccc(Br)c3)c2c1`, the concentration for half-maximal inhibition (IC50) in assay [2] was greater than 30000 nM.
On to `Fc1ccc2ncnc(Nc3cccc(C(F)(F)F)c3)c2c1`, for which, in assay [1], the Activity stood at 32%. Further, the IC50 in assay [2] is greater than 10000 nM.
The matching figures for `Clc1ccc2ncnc(Oc3cccc(Br)c3)c2c1`: 14% and 6570 nM.
Regarding `Clc1ccc(CCNc2ncnc3ccc(Cl)cc23)cc1`, the IC50 in assay [2] is greater than 30000 nM.
On to `Fc1ccc2ncnc(Nc3ccc(F)c(Cl)c3)c2c1`, for which, in assay [2], the IC50 is greater than 10000 nM.
As for `Clc1ccc2ncnc(Sc3cccc(Br)c3)c2c1`, the IC50 in assay [2] is greater than 30000 nM.
In the case of `Clc1ccc2ncnc(NCc3ccccc3)c2c1`, the IC50 in assay [2] is greater than 30000 nM.
For the molecule `Brc1cccc(Nc2ncnc3ccc(Br)cc23)c1`, the Activity in assay [1] was 2.5%. In addition, the IC50 in assay [2] was determined as 174 nM.
As to `Fc1cccc(Nc2ncnc3ccc(Br)cc23)c1`, the Activity in assay [1] turned out to be 8.8%. In assay [2], the IC50 came to 1970 nM.
By Ki is commonly meant a dissociation constant, usually derived from enzyme kinetics or from competition with a known ligand. Low values mean tighter binding, high ones weaker binding. For the molecule `Clc1ccc2ncnc(Nc3cccc(Br)c3)c2c1`, the IC50 in assay [3] worked out at 955 nM; in assay [2], 124 nM. Moreover, in assay [1], the Activity amounted to 1.2%. Further, in assay [4], affinity was put at a Ki of 249 nM.
With `Brc1cccc(Sc2ncnc3ccc(Br)cc23)c1`, in assay [2], the IC50 is greater than 30000 nM.
As to `Clc1cccc(Nc2ncnc3ccc(Br)cc23)c1`, the values for the IC50 in assay [3] and in assay [2] were 398 nM and 256 nM, respectively. For the same molecule, in assay [1], the Activity was 1.5%. Moreover, in assay [4], the Ki was 116 nM.
Turning to `O=[N+]([O-])c1ccc2ncnc(Nc3cccc(Cl)c3)c2c1`, in assay [1], the Activity was 2.4%. For the same molecule, in assay [2], the IC50 is 274 nM.
For `Fc1ccc2ncnc(Nc3cccc(Cl)c3F)c2c1`, in assay [1], the Activity was 5.2%. Moreover, in assay [2], the concentration for half-maximal inhibition (IC50) was found to be 3720 nM.
Consider `Clc1ccc2ncnc(Nc3ccccc3)c2c1`, for which the Activity in assay [1] was 31%. Also, the IC50 in assay [2] was greater than 10000 nM.
As to `COc1cccc(Nc2ncnc3ccc(F)cc23)c1`, the Activity in assay [1] was determined as 50%. Also, in assay [2], the IC50 was greater than 10000 nM.
For the molecule `Brc1ccc2ncnc(Nc3ccccc3)c2c1`, the Activity in assay [1] worked out at 42%. Also, the IC50 in assay [2] was greater than 10000 nM.
For the molecule `Fc1ccc2ncnc(Nc3cccc(Br)c3)c2c1`, the concentration for half-maximal inhibition (IC50) is 713 nM in assay [3] and 96 nM in assay [2]. In addition, in assay [1], the Activity stood at 0.6%. Also, affinity in assay [4] was put at a Ki of 736 nM.
In the case of `Clc1cccc(CNc2ncnc3ccc(Cl)cc23)c1`, the IC50 in assay [2] is greater than 30000 nM.
Consider `CN(c1cccc(Br)c1)c1ncnc2ccc(Cl)cc12`, for which the IC50 in assay [2] was greater than 30000 nM.
Take `COc1cccc(Nc2ncnc3ccc(Br)cc23)c1`: the Activity in assay [1] amounted to 34%. The IC50 in assay [2] is greater than 10000 nM.
Take `Clc1ccc2ncnc(NCc3ccccc3Cl)c2c1`: the IC50 in assay [2] is greater than 30000 nM.
`Clc1cccc(Nc2ncnc3ccc(Cl)cc23)c1`: in assay [1], the Activity stood at 2.8%. Also, in assay [2], the IC50 came out at 130 nM.
With `Cc1cccc(Nc2ncnc3ccc(Br)cc23)c1`, the Activity in assay [1] is 1.2%. Moreover, in assay [2], the IC50 is 246 nM.
Taken in the same sequence, the figures for `Clc1ccc2ncnc(NCCc3ccccc3)c2c1` were 59% and greater than 10000 nM.
Consider `CN(c1cccc(Br)c1)c1ncnc2ccc(Br)cc12`, for which the IC50 in assay [2] was greater than 30000 nM.
In the case of `COc1ccc2ncnc(Nc3cccc(Cl)c3)c2c1`, the Activity in assay [1] was determined as 13%. In addition, the IC50 in assay [2] stood at 1510 nM.
Broadly, the EC50 is the concentration at which the effect is half-maximal. As to `CCc1cccc(Nc2ncnc3ccc(F)cc23)c1`, in assay [5], the Activity amounted to 52%. In assay [6], the EC50 was greater than 10000 nM.
Regarding `Clc1ccc(CNc2ncnc3ccc(Cl)cc23)cc1`, the IC50 in assay [2] was greater than 30000 nM.
